Source: ChEMBL document CHEMBL4513216, “Probing the Open Global Health Chemical Diversity Library for Multistage-Active Starting Points for Next-Generation Antimalarials” (ACS Infect Dis, 2020)

Test: Toxicity liver stage against HepG2, at 10uM
Assay type: cell-based
Parameters: test concentration 10 uM, cell line HepG2-A16-CD81EGFP
Conditions: human, HepG2-A16-CD81EGFP cells; read-out: INHIBITION
In short: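 Uninfected HepG2-A16-CD81EGFP cells, 3 × 10^3 per well, 1536-well, plated on prespotted compound at 10 μM final, parasite-free screening media added to match infected plates; puromycin 10 μM positive, DMSO 0.5% negative; run in parallel with 48 h PbLuc assay at 37 °C, 5% CO2; viability by CellTiter-Glo luminescence, normalized to controls.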

Row | Structure (SMILES) | cytotoxicity at 10 µM [%]
1 | CCN1C(=O)CCCC12CCCN(C(=O)c1occc1C)C2 (stereo not given) | 2.88
2 | CSc1ncccc1C(=O)NCc1ccc(N(C)C)cc1 | 4.74
3 | O=C(CN1CCCC(Cn2cncn2)C1)NCCOc1ccccc1 (stereo not given) | 5.61
4 | Cn1nc(C#N)c2c1CN(C(=O)c1ccnnc1)CCC2 | -147
5 | CCN1CCOCC2(CCCN(C(=O)c3ccccc3F)C2)C1 (stereo not given) | -4.9
6 | CCN(C)C(=O)c1cccc(C(=O)N(C)Cc2cccc(O)c2)c1 | 11.7
7 | O=C1OC2(CCN(C3CCCOC3)CC2)CN1CCc1ccccc1 (stereo not given) | -17.5
8 | CC[C@H]1CN2CC[C@H]1C[C@@H]2CNC(=O)Nc1ccc(Br)cc1 | 1.08
9 | O=C(NCC1CCOCC1)[C@H]1C[C@@H]2CCN(c3nncs3)C[C@@H]2O1 | 1.73
10 | CC(O)CN1CC(C)(C)CN(C(=O)CCc2ccccc2)CC1=O (stereo not given) | -0.321
11 | COc1c(C2CCCN2C(=O)c2ccc3cc[nH]c3c2)c(C)nn1C (stereo not given) | -2.74
12 | O=C(C1CC1)N1CC[C@H]2[C@@H]1CCC(=O)N2c1ccccc1 | 10.8
13 | CSCCC(C)NC(=O)N(C)Cc1cc(Cl)cn1C (stereo not given) | 3.04
14 | CC[C@H]1N(CC2CCC2)CCC[C@]12CCC(=O)N2Cc1ccncc1 | -0.508
15 | NC(=O)CN1CCOCC(Cc2cccc(F)c2)C1 (stereo not given) | -12.2
16 | Cc1ncc(S(C)(=O)=O)c(C2CCCNC2)n1 (stereo not given) | 1.17
17 | CCNC(=O)CN(CC)C(=O)c1cc(-c2cccc(Cl)c2)no1 | -9.88
18 | CCc1cc(N(C)CCCO)n2nccc2n1 | 1.77
19 | Cn1nc(C#N)c2c1CN(C(=O)c1nc[nH]n1)CCC2 | -100
20 | COCCOc1cccc(C(=O)N2CCCCC2c2nccs2)c1 (stereo not given) | -9.5
21 | Cc1ccc(NC(=O)NCCc2ccncc2C)c(N(C)C)n1 | 12.9
22 | CC[C@@H](C)[C@@H](N)C(=O)Nc1cccc(-c2cnc(NCCO)nc2)c1 | -3.08
23 | CC(C(=O)NCc1ccnc(N2CCOCC2)c1)n1cccn1 (stereo not given) | -6.28
24 | Cc1cnn(CC2CCCN2c2ncnc3ccccc23)c1 (stereo not given) | 46.8
25 | Cc1ccc(C(=O)N2CC(c3cccnc3)C2)cc1N1CCNC1=O | -4.57
26 | Cc1cc2c(cc1Cl)C=CC1(CCN(CC(=O)N3CCOCC3)CC1)O2 | -1.7
27 | CCc1ccccc1CNC(=O)CNC(=O)C(C)(C)C | 2.29

Row | Structure (SMILES) | cytotoxicity at 10 µM [%]
28 | Cc1ccc(F)cc1S(=O)(=O)Nc1cnc(N2CCCC2)nc1 | 3.91
29 | COCCC(=O)N1C[C@@H](c2cccc(OC)c2)[C@@]2(CCCCC(=O)N2)C1 | 9.47
30 | O=C(NCc1cccc(F)c1F)c1cc(CN2CCCC(O)C2)on1 (stereo not given) | -45.9
31 | COc1ccc2cccc(CC(=O)NCc3n[nH]c(=O)[nH]3)c2c1 | -3.22
32 | O=C1COC2(CCN(S(=O)(=O)C3CC3)CC2)CN1c1ccsc1 | 6.12
33 | CCSCC(C)NCc1nc(-c2cccnc2)no1 (stereo not given) | -7.66
34 | O=C(c1ccco1)N1CCc2ncnc(NCc3ccccn3)c2CC1 | 5.61
35 | Cc1cc(C)n(CC2CCCCN2CC(=O)Nc2nncs2)n1 (stereo not given) | -4.25
36 | COCCN1CCN(C(=O)C[C@@H]2C[C@@H](C(C)C)[C@H](CC#N)C=C2C)CC1 | 0.788
37 | Cc1nc(O)cc([C@@H]2CN(C(=O)C3CC3)C[C@H]2c2ccccc2F)n1 | 4.95
38 | CC(C)N1CCC(Cc2cc(-c3cccc(C(=O)O)c3)ncn2)C1 (stereo not given) | 3.01
39 | COC(=O)N1CCCC(C(=O)NCCc2c[nH]c3cc(C)ccc23)C1 (stereo not given) | -5.95
40 | COc1c(NS(=O)(=O)c2ccc(C)c(C)c2)c(C)nn1C | 3.73
41 | Cc1nc2c(NCC(C)N(C)c3ccccc3)ncnc2o1 (stereo not given) | 4.73
42 | Cn1cc(C(=O)N2CCCC(n3cncn3)C2)ccc1=O (stereo not given) | -5.03
43 | CCCOC1CCCN(C(=O)c2cc(CN(CC)CC)c(CC)o2)C1 (stereo not given) | 10.1
44 | CN(Cc1ccccc1NCc1cccnc1)C(=O)c1cccs1 | 0.205
45 | CN1Cc2ccccc2CC2(CCN(Cc3nccn3C)CC2)C1=O | 7.81
46 | Cc1ccc(OCc2nnc(SCC3CCCN(C)C3)o2)cc1 (stereo not given) | -3.73
47 | CN1CCCN(C[C@@H]2CN(C(=O)CCc3cn[nH]c3)C[C@@H]2CO)CC1 | 2.72
48 | Cc1ccc(C(CNCc2nccn2C)N2CCOCC2)s1 (stereo not given) | -1.76
49 | O=C(NCCNS(=O)(=O)c1ccc2c(c1)CCCC2)c1ccoc1 | 0.743
50 | O=C(CCc1ccncc1)NCc1csc(Br)c1 | -15.5
51 | CCS(=O)(=O)N1Cc2nccn2CC(Cn2nc(C)nc2C)C1 (stereo not given) | -2.34
52 | COc1ccc(CN2C[C@H]3CC[C@](O)(c4ccc(C)cn4)[C@H]3C2)c(F)c1 | -1.57
53 | Cc1ccc(CN2CCc3ncc(CNC(=O)C4CCC4)n3CC2)o1 | 8.71
54 | Cc1nc(N2Cc3cnn(Cc4ccc(F)cc4)c3C2)no1 | -3.05

Row | Structure (SMILES) | cytotoxicity at 10 µM [%]
55 | CC(Cc1ccco1)NC(=O)C1=NN(c2ccccc2)C(=O)CC1 (stereo not given) | 0.537
56 | COCC(=O)N1CCC(c2cc(C(F)(F)F)c3c(C)noc3n2)CC1 | -28
57 | NC(=O)Cn1cc(NC(=O)N2CCC(c3ccccc3)CC2)cn1 | -7.69
58 | CC(O)c1cn(CC2CCN(C(=O)c3cccc(N(C)C)c3)CC2)nn1 (stereo not given) | -0.412
59 | Cc1ccc(CN2CCC3(CC2)CN(c2cnn(C)c2)C(=O)CO3)o1 | 2.96
60 | CCCn1cc(NC(=O)c2cccc(CN3CC[C@H](O)C3)c2)nn1 | -12.2
61 | Cc1c(Br)c(C(F)(F)F)nn1C(C)C(=O)O (stereo not given) | 8.05
62 | O=C(C1CCOCC1)N1CCC(O)(Cn2ccc3ccncc32)CC1 | -19.8
63 | O=C(NCc1ccco1)[C@H]1COC[C@H]2CN(Cc3ccoc3)C[C@H]21 | -70.4
64 | Cc1nnc(C(NS(=O)(=O)c2cc(C)c(F)cc2F)C(C)C)[nH]1 (stereo not given) | -6.04
65 | CN1CCCC[C@@H]2[C@H]1[C@@H](c1ccccc1)CCN2C(=O)c1cccnc1 | -21.2
66 | Cc1nn(C)c(C)c1CCC(=O)N1CCCC(n2cncn2)C1 (stereo not given) | -1.4
67 | Cc1ncc(S(C)(=O)=O)c(N(C)CCCc2cnn(C)c2)n1 | -1.07
68 | COc1cccc(OCC2CCCN(C(=O)CCn3ccnc3)C2)c1 (stereo not given) | -19.8
69 | CCN(CC)CC[C@H]1CN(C(=O)c2ccc(F)cc2)CC[C@H]1CC(=O)O | 3.1
70 | CC(C)C[C@H](NCc1cc(O)c2cccc(F)c2n1)C(N)=O | 5.71
71 | Cc1nc(CCNC(=O)Nc2cc(C(F)(F)F)c[nH]c2=O)cs1 | 0.614
72 | CCc1cccc(N2CCC(NC(=O)CCNC(N)=O)CC2)c1 | -12.5
73 | NC(=O)CN1CCC(NCc2cc(C(F)(F)F)ccc2Cl)CC1 | -3.01
74 | CC(C)N1CCCC(CCCc2ccccn2)(C(=O)O)C1 (stereo not given) | 2.6
75 | c1cc(CCNc2ccc(CC3CCNC3)cn2)ccn1 (stereo not given) | 3.09
76 | COCc1ccccc1NC(=O)NCc1ccc(OCC2CC2)nc1 | 3.88
77 | Cc1c(NCCOCC(F)(F)F)cccc1C(=O)N1CCCC1 | -0.595
78 | Cc1oc(C(=O)Nc2cccc(Cl)c2C)cc1S(N)(=O)=O | 7.46
79 | COCCn1cc(C(=O)Nc2nc3c(s2)CCC3)c2ccccc21 | 77.9
80 | O=C(c1cnccn1)N1CCN(Cc2cscn2)CC1 | -8.36
